In series [1] the test system is SARS-CoV-2. Description: Antiviral activity against SARS-CoV-2 infected in human 293TA cells assessed as reduction in cytopathic effect after 2 to 3 days by MTT assay. It counts as functional, organism-based. The settings on record: Severe acute respiratory syndrome coronavirus 2, 293TA. A general note: Cytopathic effects are the visible damage that an infection or toxin causes in cultured cells.

For series [2], the system named is Influenza A virus. Put plainly: Antiviral activity against influenza A virus A/Puerto Rico/8/34 (H1N1) infected in dog MDCK cells assessed as inhibition of viral cytopathic effect incubated for 48 hrs by crystal violet staining based plaque assay. It counts as functional, organism-based. The essentials:
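MDCK cells were grown in MEM with 10% FBS at 37 °C and 5% CO2. Compound was premixed with A/PR/8/34 (H1N1) containing 50–200 pfu for 30 min at room temperature. The mixture was adsorbed onto an MDCK monolayer for 30 min at 37 °C, washed, and incubated 2 days. Plaques were counted after crystal violet staining, and IC50 was taken from a logit–log plot.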

Series [3] deals with Vero C1008. Put plainly: Cytotoxicity against African green monkey VeroE6T cells assessed as reduction in cell viability after 2 to 3 days by MTT assay. As to conditions: chlorocebus sabaeus, time 2-3 day. It counts as toxicity, cell-based. In general terms: Formazan colour is commonly taken as a measure of viable cells.
Series [4] has as its system SARS-CoV-2. Description: Antiviral activity against SARS-CoV-2 infected in African green monkey VeroE6T cells assessed as reduction in cytopathic effect after 2 to 3 days by MTT assay. It counts as functional, organism-based, Vero E6. The settings on record: Severe acute respiratory syndrome coronavirus 2, Vero C1008.
Series [5] in a line: Cytotoxicity against human 293TA cells assessed as reduction in cell viability after 2 to 3 days by MTT assay. It counts as toxicity, cell-based. The settings on record: time 2-3 day.

As usually defined, the IC50 is the concentration that gives 50% inhibition.

Consider `CCCC/C=C/[N+]([O-])=N/[C@H](C)[C@H](C)O`, for which the IC50 in series [1] came out at 9.7 µM; in series [2], 63.2 µM; in series [4], 16.4 µM. In addition, the Activity entry in series [3] and in series [5] was “Non-Toxic” in each case.
With `CCCCCC/[N+]([O-])=N/[C@H](C)[C@H](C)O`, the IC50 in series [1] was 19.7 µM; in series [2], 25.7 µM. The Activity entry in series [3] and in series [5] was “Non-Toxic” in each case.
Regarding `CCC(CC)COC(=O)[C@H](C)N[P@](=O)(OC[C@H]1O[C@@](C#N)(c2ccc3c(N)ncnn23)[C@H](O)[C@@H]1O)Oc1ccccc1` [REMDESIVIR], the IC50 in series [4] was determined as 0.9 µM.

The record behind these values is ChEMBL document CHEMBL5113539, “Dihydromaniwamycin E, a Heat-Shock Metabolite from Thermotolerant Streptomyces sp. JA74, Exhibiting Antiviral Activity against Influenza and SARS-CoV-2 Viruses” (J Nat Prod, 2022).
